# Published values of several laboratories.
# Lines come from different studies, so protocols differ.
# CYP3A7: Cytochrome P450 3A7 (CYP3A7, Homo sapiens, UniProt P24462)
Structure (SMILES),tested on,test,test system,setting,endpoint,value
C=C(C)[C@]12C[C@@H](COC(=O)c3ccccc3)[C@@]34OC5(O[C@@H]1[C@@H]3[C@@H]1O[C@]1(CO)[C@@H](O)[C@@]1(O)[C@H]4[C@H]([C@H](C)[C@@H]1OC(=O)c1ccccc1)[C@H](C)CCCCCC[C@H]5O)O2,MT4,"cell growth or viability, ATP luminescence",,,CC50,> 7 µM
C=C(C)[C@@]12O[C@@]3(/C=C/C=C/C=C/CCC)O[C@@H]1[C@@H]1[C@@H]4O[C@]4(CO)[C@@H](O)[C@]4(O)C(=O)C(C)=C[C@H]4[C@@]1(O3)[C@H](C)[C@H]2OC(=O)/C=C/c1ccc(O)cc1,MT4,"cell growth or viability, ATP luminescence",,96 h,IC50,> 0.034 µM
COC(=O)N[C@H](C(=O)NN(CC[C@@]1(Cc2ccccc2)C(=O)N([C@H]2c3ccccc3C[C@H]2O)C[C@@H]1O)Cc1ccc(-c2cccnc2)cc1)C(C)(C)C,MT4,"cell growth or viability, XTT",,5 days,CC50,> 50 µM
CCCCCC/C=C/CC(=O)O[C@@]12[C@H](OC(=O)c3ccccc3)[C@@H](C)[C@]3(O)[C@@H]4C=C(C)C(=O)[C@@]4(O)[C@H](O)C(CO)=C[C@H]3[C@@H]1C2(C)C,MT4,"cell growth or viability, ATP luminescence",,,CC50,> 7 µM
C=C(C)[C@@]12O[C@@]3(c4ccccc4)O[C@@H]1[C@@H]1[C@@H]4O[C@]4(CO)[C@@H](O)[C@]4(O)C(=O)C(C)=C[C@H]4[C@@]1(O3)[C@H](C)[C@H]2OC(=O)/C=C/C=C/C=C/CCC,MT4,"cell growth or viability, ATP luminescence",,96 h,IC50,> 0.034 µM
Cc1ncc2n1-c1ccc(Cl)cc1C(c1ccccc1F)=NC2,,metabolic stability,"CD-1 mouse, hepatocytes","1 µM, 4 h",compound remaining,0.3%
O=C(O)C(F)(F)C(F)(F)C(F)(F)C(F)(F)C(F)(F)C(F)(F)C(F)(F)F,CYP3A7,"enzyme activity, inhibitor",,"10 µM, pH 7.4",inhibition,16.3%
C=C(C)[C@@]1(O)[C@H](OC(=O)/C=C/C=C/C=C/CCC)[C@@H]2[C@@H]3O[C@]3(CO)[C@@H](O)[C@]3(O)C(=O)C(C)=C[C@H]3[C@@]2(O)[C@H](C)[C@H]1OC(=O)/C=C/c1ccc(O)c(OC)c1,MT4,"cell growth or viability, ATP luminescence",,96 h,IC50,> 0.034 µM
C#Cc1ccc2c(c1)C(c1ccccc1F)=N[C@@H](C)c1c(C(=O)OCC(F)(F)F)ncn1-2,,metabolic stability,"mouse, liver microsomes",20 min,compound remaining,< 5%
N=c1c2c(-c3ccccc3)c(-c3ccccc3)n(Cc3ccccc3)c2ncn1[C@H]1CC[C@H](O)CC1,,metabolic stability,"Sprague-Dawley rat, hepatocytes","1 µM, 4 h",compound remaining,44%
Cc1ncc2n1-c1ccc(Cl)cc1C(c1ccccc1F)=NC2,,metabolic stability,"male CD-1 mouse, liver microsomes","1 µM, 30 min",compound remaining,< 7%
O=S(=O)(O)C(F)(F)C(F)(F)C(F)(F)C(F)(F)C(F)(F)C(F)(F)C(F)(F)C(F)(F)F,CYP3A7,"enzyme activity, inhibitor, mass spectrometry",,,IC50,16.8 µM
COC(=O)N[C@H](C(=O)NN(CC[C@@]1(Cc2ccccc2)C(=O)N([C@H]2c3ccccc3C[C@H]2O)C[C@@H]1O)Cc1ccc(-c2ccncc2)cc1)C(C)(C)C,MT4,"cell growth or viability, XTT",,5 days,CC50,> 50 µM
C=C(C)[C@@]12O[C@@]3(/C=C/C=C/CCCCC)O[C@@H]1[C@@H]1[C@@H]4O[C@]4(CO)[C@@H](O)[C@]4(O)C(=O)C(C)=C[C@H]4[C@@]1(O3)[C@H](C)[C@H]2OC(=O)c1ccccc1,MT4,"cell growth or viability, ATP luminescence",,96 h,IC50,> 0.034 µM
COC(=O)N[C@H](C(=O)NN(CC[C@]1(Cc2ccccc2)C(=O)N([C@H]2c3ccccc3C[C@H]2O)C[C@@H]1O)Cc1ccc(Br)cc1)C(C)(C)C,MT4,"cell growth or viability, XTT",,5 days,CC50,> 50 µM
C=C(C)[C@@]12O[C@@]3(/C=C/C=C/CCCCC)O[C@@H]1[C@@H]1[C@@H]4O[C@]4(CO)[C@@H](O)[C@]4(O)C(=O)C(C)=C[C@H]4[C@@]1(O3)[C@H](C)[C@H]2OC(=O)/C=C/c1ccccc1,MT4,"cell growth or viability, ATP luminescence",,96 h,IC50,> 0.034 µM
CCCC/C=C/C=C/CC(=O)O[C@@]12[C@H](OC(=O)c3ccccc3)[C@@H](C)[C@]3(O)[C@@H]4C=C(C)C(=O)[C@@]4(O)[C@H](O)C(CO)=C[C@H]3[C@@H]1C2(C)C,MT4,"cell growth or viability, ATP luminescence",,,CC50,> 7 µM
CC[C@H](C)[C@H]1C(=O)N2CCC[C@H]2C(=O)O[C@H](C(C)(C)C)C[C@@H](C)C[C@H](O)[C@H](C)C2=N[C@@H](CCC(=O)N[C@@H](Cc3ccc(OC)cc3)C(=O)N(C)[C@@H](C)C(=O)N1C)CS2,,metabolic stability,"female CD-1 mouse, liver microsomes","1 µM, 0 h, pH 7.4",compound remaining,100%
C=C(C)[C@@]12O[C@@]3(/C=C/C=C/CCCCC)O[C@@H]1[C@@H]1[C@@H]4O[C@]4(CO)[C@@H](O)[C@]4(O)C(=O)C(C)=C[C@H]4[C@@]1(O3)[C@H](C)[C@H]2OC(=O)/C=C/c1ccc(O)cc1,MT4,"cell growth or viability, ATP luminescence",,96 h,IC50,> 0.034 µM
O=S(=O)(O)C(F)(F)C(F)(F)C(F)(F)C(F)(F)C(F)(F)C(F)(F)F,CYP3A7,"enzyme activity, inhibitor",,"10 µM, pH 7.4",inhibition,29.1%
CC[C@H](C)[C@H]1C(=O)N2CCC[C@H]2C(=O)O[C@H](C(C)(C)C)C[C@@H](C)C[C@H](O)C(C)(C)C2=N[C@@H](CCC(=O)N[C@@H](Cc3ccc(OC)cc3)C(=O)N(C)[C@@H](C)C(=O)N1C)CS2,,metabolic stability,"female CD-1 mouse, liver microsomes","1 µM, 0 h, pH 7.4",compound remaining,100%
